From PubChem
Rows were chosen to be rich in hits. Some 4% of all compounds tested hit in one or more screens of this group.
UPR XBP1 act: activators of adaptive XBP1 UPR arm, primary screen, cell-based, CHO-XBP1 luciferase reporter, luminescence, uHTS; IRE1-XBP1 UPR activation; percent of tunicamycin response, DMSO as zero; actives 0.33% (n = 330,000); activation, % at 20 µM;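 active = versus positive control, 20 µM dose yields 30% or more activation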;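 note: 100% = tunicamycin at 10 µg/mL and 0% = DMSO only wells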
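assay system = CHO-XBP1 luciferase reporter cells | amount = 1000 cells/well | buffer or medium = F12 plus 10% FBS | compound dosing = single point, 20 µM final compound, 1% DMSO | incubation = 16-18 h cell attachment at 37 °C, then 6 h compound exposure | detection = Steady-Glo luminescence read | controls = tunicamycin 10 µg/mL and vehicle-only wells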
CHOP UPR activ: activators of apoptotic CHOP UPR arm, primary screen, cell-based, CHO-CHOP luciferase reporter, luminescence, uHTS. actives 0.34% (n = 330,000). activation, % at 10 µM. UPR activation; percent of tunicamycin response over DMSO baseline. AID 449763, 2010;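 active = at 10 µM dose, activation of 40% or more, normalized to positive control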;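 note: 100% = tunicamycin at 10 µg/mL and 0% = DMSO alone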
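Evaluation: % reporter activation, DMSO baseline versus tunicamycin full activation; System: CHO-CHOP luciferase reporter cell line; Input: 500 cells/well; Incubation: 6 h compound treatment, 37 °C; Measured by: Steady-Glo luciferase luminescence; Dosing: one dose, 10 µM in 0.5% DMSO; Buffer or medium: F12 medium, 10% FBS; Benchmarks: positive tunicamycin 10 µg/mL, negative DMSO alone.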
Granule exo inh: LAMP-1 surface exposure blockers, TALL-104 cells – cell-based, flow cytometry, MLPCN library, primary screen; TALL-104 LAMP-1 surface exposure; cells stimulated with thapsigargin and PMA; inhibition, % at 10 µM; actives 0.66% (n = 360,000);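 active = inhibition above about 55%, limit read from the data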
ABHD5 PLIN5 PPI: ABHD5-PLIN5 interaction inhibitors, primary screen, cell lysate, split luciferase complementation, luminescence; Perilipin-5 (Homo sapiens) + 1-acylglycerol-3-phosphate O-acyltransferase ABHD5 (Homo …; Split G. princeps luciferase complementation, 4 h; actives 0.78% (n = 360,000); inhibition, % at 4 µM;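 active = inhibition above the mean inhibition across every tested compound plus 3 SD, cut at about 22% in these data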;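 note: 0% = DMSO only wells and the 100% control is not disclosed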
Mdm2-MdmX inh: inhibitors of human Mdm2-MdmX association, primary screen, cell-based, luminescence, split luciferase, SaOS-2, uHTS. actives 3% (n = 330,000). inhibition, % at 8 µM. Protein Mdm4 (Homo sapiens) + E3 ubiquitin-protein ligase Mdm2 (Homo sapiens), …. SaOS-2 split-luciferase Mdm2/MdmX complementation;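 active = inhibition of at least 50% at 8 µM in the primary screen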
Target sequence (O15151 whole entry, looked up): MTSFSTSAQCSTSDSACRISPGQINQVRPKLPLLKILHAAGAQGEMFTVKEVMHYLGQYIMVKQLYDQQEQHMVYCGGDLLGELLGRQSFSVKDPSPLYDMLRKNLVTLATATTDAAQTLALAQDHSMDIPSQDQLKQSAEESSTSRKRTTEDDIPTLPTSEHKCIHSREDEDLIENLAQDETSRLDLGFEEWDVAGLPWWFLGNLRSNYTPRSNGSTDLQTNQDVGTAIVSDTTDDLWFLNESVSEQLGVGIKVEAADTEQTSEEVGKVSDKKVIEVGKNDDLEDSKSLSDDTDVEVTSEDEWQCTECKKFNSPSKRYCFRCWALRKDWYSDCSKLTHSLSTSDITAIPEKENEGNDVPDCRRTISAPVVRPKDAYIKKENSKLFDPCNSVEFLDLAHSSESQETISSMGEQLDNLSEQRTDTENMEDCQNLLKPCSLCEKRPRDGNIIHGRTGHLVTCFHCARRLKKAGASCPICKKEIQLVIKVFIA
Target sequence (Q00987 whole entry, looked up): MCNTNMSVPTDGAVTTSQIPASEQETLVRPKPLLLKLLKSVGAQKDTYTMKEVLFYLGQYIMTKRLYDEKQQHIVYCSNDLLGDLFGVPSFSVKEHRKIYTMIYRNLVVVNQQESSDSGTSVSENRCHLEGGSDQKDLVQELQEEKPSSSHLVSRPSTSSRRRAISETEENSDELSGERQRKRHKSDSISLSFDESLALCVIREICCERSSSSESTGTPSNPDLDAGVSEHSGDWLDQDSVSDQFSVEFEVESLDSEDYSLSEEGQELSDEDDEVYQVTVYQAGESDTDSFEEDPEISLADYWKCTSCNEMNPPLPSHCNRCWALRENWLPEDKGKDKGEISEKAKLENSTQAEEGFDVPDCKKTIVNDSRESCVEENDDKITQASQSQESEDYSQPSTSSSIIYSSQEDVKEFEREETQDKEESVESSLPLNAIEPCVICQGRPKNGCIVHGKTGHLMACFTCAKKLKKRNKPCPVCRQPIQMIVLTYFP
Mdm2 MdmX conf: Mdm2-MdmX complex disruptors, retested hits, confirmation, luminescence, single concentration; shares compounds with Mdm2-MdmX inh; Mdm2-MdmX binding, luminescent assay; inhibition, % at 8 µM; actives 55% (n = 10,000); AID 489028, 2010; in the data active = inhibition above about 40%
FLuc counter: full-length luciferase signal inhibition, confirmation, counter-screen for Mdm2/MdmX interaction inhibitor project, cell-based, single concentration, SaOS-2; SaOS-2 full-length luciferase counterscreen, luminescence; shares compounds with Mdm2-MdmX inh; actives 77% (n = 6,200); inhibition, % at 8 µM;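 active = mean inhibition at 8 µM reaching about 37%, which flags the compound as non-specific, limit read from the data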;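 note: p53-null SaOS-2 cells with luciferase driven by a doxycycline-inducible promoter; compound on cells about two nights before reading with doxycycline added after day one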
Active calls of the source: *; nt = not tested or not shown.

SMILES	UPR XBP1 act	CHOP UPR activ	Granule exo inh	ABHD5 PLIN5 PPI	Mdm2-MdmX inh	Mdm2 MdmX conf	FLuc counter
CN1CCN(c2ncnc3scc(-c4ccccc4Cl)c23)CC1	0	-2	3	3	70*	79*	29
N#CC1=C2SCC(O)(c3ccccc3)N2C(=O)CC1c1ccccc1F (configuration not stated)	-2	0	6	-4	87*	83*	40*
COc1cc(C(=O)N/N=C(\Cc2ncc[nH]2)c2ccccc2)cc(OC)c1OC	3	11	1	6	54*	50*	24
COc1ccc(Cl)cc1NC(=O)CN(C)CC(=O)Nc1ccccc1N1CCOCC1	-1	-1	-1	11	58*	55*	65*
COC(=O)c1c(NC(=O)COC(=O)c2ccc(NC(=O)CC#N)cc2)sc2c1CCCCC2	13	5	0	-8	64*	2	nt
COc1ccc(-c2nc(CSCC(=O)N3CCc4ccccc43)c(C)o2)cc1OC	0	-2	-1	-6	7	nt	nt
COc1ccc(NC(=O)C(=O)NNC(=O)COc2ccc(OC)cc2)cc1	-1	0	-19	-2	14	nt	nt
COc1cccc(NC(=O)c2cc3c(=O)n4ccccc4nc3n(CC(C)C)c2=N)c1	5	9	68*	3	74*	68*	41*
C[C@@H]1CN([C@H](C)CO)C(=O)Cc2cc(NC(=O)Nc3ccccc3)ccc2O[C@@H]1CN(C)Cc1ccc2c(c1)OCO2	-2	1	2	8	53*	18	nt
Cc1ccc(C(C)C)c(OCC(=O)Nc2ccc3c(c2)nc(CCN2CCCCC2)n3C)c1	2	2	45	17	99*	82*	60*
COc1ccccc1CNc1nc(NCc2ccccc2OC)c2sccc2n1	nt	nt	-2	3	nt	nt	nt
COc1cc(C2C(C#N)=C(N)N(Nc3ccccc3)C3=C2C(=O)CC(C)(C)C3)ccc1OCc1cccc(F)c1 (configuration not stated)	2	7	1	-10	61*	19	nt
CCOC(=O)Cc1csc(NC(=O)c2ccc(Br)s2)n1	2	5	nt	nt	3	nt	nt
Oc1ccc(N=Nc2ccc(Br)cc2)c(O)c1	12	2	7	0	82*	41*	98*
COc1ccc(C(=O)NCC(c2cccs2)N2CCOCC2)cc1OC (configuration not stated)	-2	0	0	0	-2	nt	nt
Oc1cc(Nc2cccnc2)cc2cccnc12	3	2	13	0	66*	12	nt
CCc1ccc(C(C)NC(=O)/C=C/c2ccc(Br)cc2)cc1 (configuration not stated)	1	-1	2	-3	1	nt	nt
CCN(CC)CCNC(=O)CCc1c(C)nc2c(c(C)nn2-c2ccc(C)cc2)c1C	1	1	0	-3	61*	32	nt
Cc1csc(NC(=O)c2ccc(S(=O)(=O)N3CCN(C)CC3)cc2)n1	1	6	-12	6	5	nt	nt
C[C@H](CO)N1C[C@H](C)[C@@H](CN(C)C(=O)Nc2ccc(C(F)(F)F)cc2)Oc2ccc(NC(=O)c3ccncc3)cc2C1=O	-2	3	6	3	5	nt	nt
O=C(c1cc2c(s1)CCCC2)N1CCN(Cc2ccc3c(c2)OCO3)CC1	2	2	-2	7	30	nt	nt
COc1cccc(CN2c3ccc(Br)cc3C(=O)CS2(=O)=O)c1	-3	-1	1	4	8	nt	nt
Cc1ccc(C(C(=O)NCc2ccccc2)N(Cc2cccs2)C(=O)c2ccc3c(c2)OCCO3)cc1 (configuration not stated)	4	3	54	5	79*	78*	69*
CCOC(=O)c1ccc(NC(=S)N(CCCN2CCCC2)Cc2cccs2)cc1	1	-1	3	-1	28	nt	nt
Cc1cc(C(=O)OCC(=O)NCc2ccc(F)cc2)c2ccccc2n1	1	0	12	4	18	nt	nt
SMILES	UPR XBP1 act	CHOP UPR activ	Granule exo inh	ABHD5 PLIN5 PPI	Mdm2-MdmX inh	Mdm2 MdmX conf	FLuc counter
O=C(Nc1ccccc1C(F)(F)F)c1ccc(CN2CCC(Cc3ccccc3)CC2)cc1	0	0	5	-3	33	nt	nt
CC1(C)CC[C@]2(C(=O)O)CC[C@]3(C)C(=CC[C@@H]4[C@@]5(C)CC[C@H](O)C(C)(C)[C@@H]5CC[C@]43C)[C@@H]2C1	-3	2	21	2	25	nt	nt
O=C(CN1CCN(S(=O)(=O)c2ccc(Br)cc2)CC1)N/N=C/c1ccc(Cl)c([N+](=O)[O-])c1	-6	27	-7	5	30	nt	nt
COC(=O)[C@@]12CCCCN1[C@H](c1ccc(-c3cccc(Cl)c3)c(OC)c1)[C@@H]1C(=O)N(C)C(=O)[C@@H]12	4	2	-1	-11	73*	25	nt
NC(=O)NCCCC(NC(=O)c1ccc(C#CC2(O)CCCCC2)cc1)C(=O)O (configuration not stated)	-3	-1	1	-1	61*	6	nt
Cc1ccc2c(c1)c1c(n2CC(O)Cn2c(C)nc3ccccc32)/C(=N\O)CCC1 (configuration not stated)	2	-1	-2	18	60*	6	nt
CCOC(=O)c1ccc(Nc2nc(=O)c3cccnc3s2)cc1	1	1	-1	-8	71*	41*	73*
COc1ccc(Cl)cc1NC(=O)CN(C)C(=O)c1sc2ccccc2c1Cl	-4	-1	1	-2	54*	18	nt
CCSc1ncc(Cl)c(C(=O)Nc2ccccc2)n1	-3	-1	-5	-3	16	nt	nt
Cc1nnc(-c2ccccc2)c(=O)n1/N=C/c1c(O)ccc2ccccc12	0	-3	53	-2	54*	57*	31
Cc1oc(-c2ccc(Cl)cc2)nc1CN1CCC(C(=O)N2CCc3ccccc3C2)CC1	6	0	31	12	52*	37	58*
Cc1cccc(C(=O)O/N=C(\N)Cc2ccc([N+](=O)[O-])cc2)c1	-1	1	1	-9	89*	56*	54*
COc1ccc(C2CC(c3ccc(C)o3)=NN2C(C)=O)cc1 (configuration not stated)	1	13	6	2	-52	nt	nt
Cc1cccc(NC(=O)CSc2nc3ccccc3nc2N2CCCC2)c1	-2	2	-1	-2	85*	45*	81*
